Measured values published in ChEMBL document CHEMBL1140728, “Synthesis and biological activity of human neuropeptide S analogues modified in position 2” (J Med Chem, 2008).
Non-standard residues stand in square brackets, D forms with d. Residues, ends and D or L forms follow the SMILES beside them. Phe(4-NO2) = N[C@@H](Cc1ccc([N+](=O)[O-])cc1)C(=O)O; Phe(4-Br) = N[C@@H](Cc1ccc(Br)cc1)C(=O)O; Phe(4-Cl) = N[C@@H](Cc1ccc(Cl)cc1)C(=O)O; Dip = N[C@H](C(=O)O)C(c1ccccc1)c1ccccc1; 1Nal = N[C@@H](Cc1cccc2ccccc12)C(=O)O; Atc(2S) = N[C@@]1(C(=O)O)CCc2ccccc2C1; Phe(2-Me) = Cc1ccccc1C[C@H](N)C(=O)O; β3hF = N[C@H](CC(=O)O)Cc1ccccc1; Aic = NC1(C(=O)O)Cc2ccccc2C1; Phg = N[C@H](C(=O)O)c1ccccc1

Columns and labels:
Assay type in all cases: functional, cell-based
[1] = target: T1, Neuropeptide S receptor (Mus musculus) (UniProt Q8BZP8); assay: Agonist activity at mouse recombinant NPS receptor expressed in HEK293 cells assessed as intracellular calcium mobilization at 10 umol
T1 sequence (whole entry): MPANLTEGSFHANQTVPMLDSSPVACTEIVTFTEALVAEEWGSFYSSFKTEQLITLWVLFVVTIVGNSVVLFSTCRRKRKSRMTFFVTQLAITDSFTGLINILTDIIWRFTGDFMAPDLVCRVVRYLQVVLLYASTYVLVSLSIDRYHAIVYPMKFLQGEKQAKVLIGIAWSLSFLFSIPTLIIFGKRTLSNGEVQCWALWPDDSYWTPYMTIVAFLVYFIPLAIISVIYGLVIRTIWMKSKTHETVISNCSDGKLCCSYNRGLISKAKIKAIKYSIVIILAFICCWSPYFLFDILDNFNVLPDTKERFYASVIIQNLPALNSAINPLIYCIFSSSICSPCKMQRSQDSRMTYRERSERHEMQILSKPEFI

Neuropeptide S receptor = target: T2, Neuropeptide S receptor (Mus musculus, UniProt Q8BZP8); assay: Agonist activity at mouse recombinant NPS receptor expressed in HEK293 cells assessed as intracellular calcium mobilization
T2 sequence (Q8BZP8 whole entry): T1 sequence (whole entry)
In short: (§1)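 HEK293 cells stably expressing mouse NPSR, kept in DMEM with 10% FBS, 2 mM L-glutamine and hygromycin (100 mg/L), were seeded at 50 000 cells/well. Next day they were loaded with Fluo-4 AM (3 µmol), probenecid (2.5 mmol) and 0.01% pluronic acid for 30 min at 37 °C. Agonist dilutions in HBSS/HEPES with 0.02% BSA were added, and FlexStation II fluorescence was read at 22 °C.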

[2] = target: T1, Neuropeptide S receptor (Mus musculus); assay: Agonist activity at mouse recombinant NPS receptor expressed in HEK293 cells assessed as intracellular calcium mobilization relative to baseline; in short: as §1

Compound	Activity [1] [%]	EC50 (Neuropeptide S receptor) [nM]	Emax [2] [%]
H-SNRNGVGTGMKKTSFQRAKS-OH	49	–	–
H-SKRNGVGTGMKKTSFQRAKS-OH	103	–	–
CSCC[C@H](NC(=O)CNC(=O)[C@@H](NC(=O)CNC(=O)[C@@H](NC(=O)CNC(=O)[C@H](CC(N)=O)NC(=O)[C@H](CCCNC(=N)N)NC(=O)C[C@H](Cc1ccccc1)NC(=O)[C@@H](N)CO)C(C)C)[C@@H](C)O)C(=O)N[C@@H](CCCCN)C(=O)N[C@@H](CCCCN)C(=O)N[C@H](C(=O)N[C@@H](CO)C(=O)N[C@@H](Cc1ccccc1)C(=O)N[C@@H](CCC(N)=O)C(=O)N[C@@H](CCCNC(=N)N)C(=O)N[C@@H](C)C(=O)N[C@@H](CCCCN)C(=O)N[C@@H](CO)C(=O)O)[C@@H](C)O (H-S[β3hF]RNGVGTGMKKTSFQRAKS-OH)	177	–	–
CSCC[C@H](NC(=O)CNC(=O)[C@@H](NC(=O)CNC(=O)[C@@H](NC(=O)CNC(=O)[C@H](CC(N)=O)NC(=O)[C@H](CCCNC(=N)N)NC(=O)[C@@H](NC(=O)[C@@H](N)CO)c1ccccc1)C(C)C)[C@@H](C)O)C(=O)N[C@@H](CCCCN)C(=O)N[C@@H](CCCCN)C(=O)N[C@H](C(=O)N[C@@H](CO)C(=O)N[C@@H](Cc1ccccc1)C(=O)N[C@@H](CCC(N)=O)C(=O)N[C@@H](CCCNC(=N)N)C(=O)N[C@@H](C)C(=O)N[C@@H](CCCCN)C(=O)N[C@@H](CO)C(=O)O)[C@@H](C)O (H-S[Phg]RNGVGTGMKKTSFQRAKS-OH)	141	–	–
H-SERNGVGTGMKKTSFQRAKS-OH	170	–	–
CSCC[C@H](NC(=O)CNC(=O)[C@@H](NC(=O)CNC(=O)[C@@H](NC(=O)CNC(=O)[C@H](CC(N)=O)NC(=O)[C@H](CCCNC(=N)N)NC(=O)[C@@H](NC(=O)[C@@H](N)CO)C(c1ccccc1)c1ccccc1)C(C)C)[C@@H](C)O)C(=O)N[C@@H](CCCCN)C(=O)N[C@@H](CCCCN)C(=O)N[C@H](C(=O)N[C@@H](CO)C(=O)N[C@@H](Cc1ccccc1)C(=O)N[C@@H](CCC(N)=O)C(=O)N[C@@H](CCCNC(=N)N)C(=O)N[C@@H](C)C(=O)N[C@@H](CCCCN)C(=O)N[C@@H](CO)C(=O)O)[C@@H](C)O (H-S[Dip]RNGVGTGMKKTSFQRAKS-OH)	130	–	–
CSCC[C@H](NC(=O)CNC(=O)[C@@H](NC(=O)CNC(=O)[C@@H](NC(=O)CNC(=O)[C@H](CC(N)=O)NC(=O)[C@H](CCCNC(=N)N)NC(=O)[C@H](Cc1cccc2ccccc12)NC(=O)[C@@H](N)CO)C(C)C)[C@@H](C)O)C(=O)N[C@@H](CCCCN)C(=O)N[C@@H](CCCCN)C(=O)N[C@H](C(=O)N[C@@H](CO)C(=O)N[C@@H](Cc1ccccc1)C(=O)N[C@@H](CCC(N)=O)C(=O)N[C@@H](CCCNC(=N)N)C(=O)N[C@@H](C)C(=O)N[C@@H](CCCCN)C(=O)N[C@@H](CO)C(=O)O)[C@@H](C)O (H-S[1Nal]RNGVGTGMKKTSFQRAKS-OH)	–	1.95	232
CSCC[C@H](NC(=O)CNC(=O)[C@@H](NC(=O)CNC(=O)[C@@H](NC(=O)CNC(=O)[C@H](CC(N)=O)NC(=O)[C@H](CCCNC(=N)N)NC(=O)[C@H](Cc1ccc(Br)cc1)NC(=O)[C@@H](N)CO)C(C)C)[C@@H](C)O)C(=O)N[C@@H](CCCCN)C(=O)N[C@@H](CCCCN)C(=O)N[C@H](C(=O)N[C@@H](CO)C(=O)N[C@@H](Cc1ccccc1)C(=O)N[C@@H](CCC(N)=O)C(=O)N[C@@H](CCCNC(=N)N)C(=O)N[C@@H](C)C(=O)N[C@@H](CCCCN)C(=O)N[C@@H](CO)C(=O)O)[C@@H](C)O (H-S[Phe(4-Br)]RNGVGTGMKKTSFQRAKS-OH)	–	0.646	309
H-SDRNGVGTGMKKTSFQRAKS-OH	39	–	–
H-STRNGVGTGMKKTSFQRAKS-OH	114	–	–
CSCC[C@H](NC(=O)CNC(=O)[C@@H](NC(=O)CNC(=O)[C@@H](NC(=O)CNC(=O)[C@H](CC(N)=O)NC(=O)[C@H](CCCNC(=N)N)NC(=O)[C@]1(NC(=O)[C@@H](N)CO)CCc2ccccc2C1)C(C)C)[C@@H](C)O)C(=O)N[C@@H](CCCCN)C(=O)N[C@@H](CCCCN)C(=O)N[C@H](C(=O)N[C@@H](CO)C(=O)N[C@@H](Cc1ccccc1)C(=O)N[C@@H](CCC(N)=O)C(=O)N[C@@H](CCCNC(=N)N)C(=O)N[C@@H](C)C(=O)N[C@@H](CCCCN)C(=O)N[C@@H](CO)C(=O)O)[C@@H](C)O (H-S[Atc(2S)]RNGVGTGMKKTSFQRAKS-OH)	–	11.2	257
H-SQRNGVGTGMKKTSFQRAKS-OH	54	–	–
H-SYRNGVGTGMKKTSFQRAKS-OH	–	2.34	312
H-SLRNGVGTGMKKTSFQRAKS-OH	–	8.32	282
CSCC[C@H](NC(=O)CNC(=O)[C@@H](NC(=O)CNC(=O)[C@@H](NC(=O)CNC(=O)[C@H](CC(N)=O)NC(=O)[C@H](CCCNC(=N)N)NC(=O)[C@H](Cc1ccccc1C)NC(=O)[C@@H](N)CO)C(C)C)[C@@H](C)O)C(=O)N[C@@H](CCCCN)C(=O)N[C@@H](CCCCN)C(=O)N[C@H](C(=O)N[C@@H](CO)C(=O)N[C@@H](Cc1ccccc1)C(=O)N[C@@H](CCC(N)=O)C(=O)N[C@@H](CCCNC(=N)N)C(=O)N[C@@H](C)C(=O)N[C@@H](CCCCN)C(=O)N[C@@H](CO)C(=O)O)[C@@H](C)O (H-S[Phe(2-Me)]RNGVGTGMKKTSFQRAKS-OH)	–	1.86	222
CSCC[C@H](NC(=O)CNC(=O)[C@@H](NC(=O)CNC(=O)[C@@H](NC(=O)CNC(=O)[C@H](CC(N)=O)NC(=O)[C@H](CCCNC(=N)N)NC(=O)[C@H](Cc1ccc(Cl)cc1)NC(=O)[C@@H](N)CO)C(C)C)[C@@H](C)O)C(=O)N[C@@H](CCCCN)C(=O)N[C@@H](CCCCN)C(=O)N[C@H](C(=O)N[C@@H](CO)C(=O)N[C@@H](Cc1ccccc1)C(=O)N[C@@H](CCC(N)=O)C(=O)N[C@@H](CCCNC(=N)N)C(=O)N[C@@H](C)C(=O)N[C@@H](CCCCN)C(=O)N[C@@H](CO)C(=O)O)[C@@H](C)O (H-S[Phe(4-Cl)]RNGVGTGMKKTSFQRAKS-OH)	–	0.708	298
CSCC[C@H](NC(=O)CNC(=O)[C@@H](NC(=O)CNC(=O)[C@@H](NC(=O)CNC(=O)[C@H](CC(N)=O)NC(=O)[C@H](CCCNC(=N)N)NC(=O)[C@H](Cc1ccc([N+](=O)[O-])cc1)NC(=O)[C@@H](N)CO)C(C)C)[C@@H](C)O)C(=O)N[C@@H](CCCCN)C(=O)N[C@@H](CCCCN)C(=O)N[C@H](C(=O)N[C@@H](CO)C(=O)N[C@@H](Cc1ccccc1)C(=O)N[C@@H](CCC(N)=O)C(=O)N[C@@H](CCCNC(=N)N)C(=O)N[C@@H](C)C(=O)N[C@@H](CCCCN)C(=O)N[C@@H](CO)C(=O)O)[C@@H](C)O (H-S[Phe(4-NO2)]RNGVGTGMKKTSFQRAKS-OH)	–	3.63	290
CSCC[C@H](NC(=O)CNC(=O)[C@@H](NC(=O)CNC(=O)[C@@H](NC(=O)CNC(=O)[C@H](CC(N)=O)NC(=O)[C@H](CCCNC(=N)N)NC(=O)C1(NC(=O)[C@@H](N)CO)Cc2ccccc2C1)C(C)C)[C@@H](C)O)C(=O)N[C@@H](CCCCN)C(=O)N[C@@H](CCCCN)C(=O)N[C@H](C(=O)N[C@@H](CO)C(=O)N[C@@H](Cc1ccccc1)C(=O)N[C@@H](CCC(N)=O)C(=O)N[C@@H](CCCNC(=N)N)C(=O)N[C@@H](C)C(=O)N[C@@H](CCCCN)C(=O)N[C@@H](CO)C(=O)O)[C@@H](C)O (H-S[Aic]RNGVGTGMKKTSFQRAKS-OH)	–	33.9	211
